High-throughput results deposited in PubChem BioAssay by ICCB-Longwood Screening Facility, Harvard Medical School.
The full list was thinned out, with hits kept by preference.
LANA-nucl inh – inhibitors of KSHV LANA binding to nucleosomes; FITC-LANA1-23 / chicken nucleosome fluorescence polarization; hits give low values; z-score (test concentration not listed); hit rate 0.3% among 51,000; AID 720717;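 active = both repeat wells score below -2 in polarization z-score versus plate sample wells, excluding overly bright wells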
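Test system: purified chicken nucleosomes with FITC-labelled LANA N-terminal peptide (1-23); Input: 240 nM purified chicken nucleosomes (480 nM peptide binding sites), final; Medium: TEN-BT buffer, pH 7.5; Timing: 10–45 min, room temperature; Technique: fluorescence polarization, 480 nm excitation, 535 nm parallel and perpendicular emission; Replication: duplicates.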
Ab BasE inh – inhibitors of Acinetobacter baumannii siderophore enzyme BasE; purified BasE, fluorescence polarization binding displacement; AID 485350; hit rate 0.1% among 84,000; inhibition, % (concentration not given with the values); in the data active = inhibition above about 25%, passing the limit was not always enough
Large screens that a line does not name were inactive.

Nc1ccc(OCC2CCCO2)cc1 (stereo not drawn)	none
O=c1[nH]c(=S)[nH]nc1-c1ccc(O)cc1	none
c1ccc(-c2nnc(OCC3CCCO3)c3ccccc23)cc1 (stereo not drawn)	Ab BasE inh 28 (no result: LANA-nucl inh)
O=C(c1cc(-c2ccc3c(c2)OCO3)on1)N(C1CCCCC1)C1CCCCC1	none
CC1CC(C)CN(C(=O)Cn2c(=O)cnc3ccccc32)C1 (stereo not drawn)	none (no result: LANA-nucl inh)
CC1=CC(=O)C=C(C)C1=NS(=O)(=O)c1ccccc1	Ab BasE inh 26 (no result: LANA-nucl inh)
O=C(O)c1ccccc1-c1ccccc1C(=O)O	none
CC(CNC(=O)c1cc(C2CC2)[nH]n1)c1ccccc1 (stereo not drawn)	none
O=C(Cn1cc(/C=N/NC(=S)Nc2ccccc2)c2ccccc21)NCc1ccco1	none
O=c1cc(-c2ccc(O)c(O)c2)oc2cc(O)cc(O)c12	none
COc1ccc(C2OC(COc3ccccc3C)=NN2C(C)=O)cc1OC(C)=O (stereo not drawn)	none
Cc1cc(C)nc(Nc2n[nH]c(COc3ccc4ccccc4c3)n2)n1	none
N#Cc1c(-c2ccc(Cl)cc2)cc[nH]c1=O	none (no result: Ab BasE inh)
N#CCOC(=O)c1cn(-c2ccccc2)nc1-c1ccccc1	none (no result: LANA-nucl inh)
O=C(CSc1n[nH]c(Cc2ccccc2)n1)NC1CCCCC1	LANA-nucl inh -2.4
CCN(C(=O)NC1(C(F)(F)F)Oc2ccc(Cl)cc2O1)C1CCCCC1 (stereo not drawn)	Ab BasE inh 40
CCOC(=O)c1c(CCc2ccc3c(c2)OCO3)csc1N	none (no result: LANA-nucl inh)
Cc1ccc(/C=N/c2sccc2C#N)cc1	LANA-nucl inh -6.5 (no result: Ab BasE inh)
Cc1cc(C)n(CCCNC(=O)CCc2ccc(S(=O)(=O)N3CCOCC3)cc2)n1	none (no result: LANA-nucl inh)
OC(CN1CCN(c2nc3ccccc3s2)CC1)c1ccc(Cl)cc1 (stereo not drawn)	none
O=C(Cn1cc(/C=C2\NC(=S)N(c3ccccc3)C2=O)c2ccccc21)NCc1ccco1	LANA-nucl inh -2.3
Cc1cc(C(=O)NCC(C)c2ccccc2)n[nH]1 (stereo not drawn)	LANA-nucl inh -2.2
COCc1cc(C)n(CC(N)=O)c(=O)c1C#N	none
COc1ccc(NC(=O)c2ccc3c(-c4ccccc4)onc3c2)cc1	none
Cc1[nH]n(-c2ccccc2)c(=O)c1/C=N/O	none
N=C1/C(=C\c2cn(CCOc3ccccc3Cl)c3ccccc23)C(=O)N=C2SC=NN12	LANA-nucl inh -3.4
OC(CNCC1CCCO1)COc1ccc(-c2ccccc2)cc1 (stereo not drawn)	none
